Results published in ChEMBL document CHEMBL1156229, “Pharmacophore development and application toward the identification of novel, small-molecule autotaxin inhibitors” (J Med Chem, 2010).
Active and inactive are the calls of the source. The calls are words filed in the database; no cut-off is given here.

What was measured:
Autotaxin [1] = target: T1, Autotaxin (Homo sapiens, UniProt Q13822); assay: Inhibition of human recombinant C-terminal FLAG-tagged autotaxin expressed in baculovirus-infected Sf9 cells assessed as FS-3 hydrolysis at 10 uM relative to control
In short: (§1)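 Single-dose screen: inhibitor 10 μM final, purified recombinant human ATX 8.3 nM, FS-3 1 μM, fatty acid free BSA 30 μM in Tris pH 8 buffer (1 mM MgCl2, 1 mM CaCl2, 3 mM KCl, 140 mM NaCl), 37 °C. Fluorescence (ex 485/em 538) read every 2 min; percent activity vs vehicle after no-ATX subtraction at 1 h; mean ± SD of three wells.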

Autotaxin [2] = target: T1, Autotaxin; assay: Inhibition of human recombinant C-terminal FLAG-tagged autotaxin expressed in baculovirus-infected Sf9 cells assessed as FS-3 hydrolysis
In short: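 Dose response: final inhibitor 30, 10, 3, 1, 0.3, 0.1, 0.03 μM, plus 0.01 and 0.003 μM for some compounds; purified human ATX 8.3 nM, 1 μM FS-3, 30 μM fatty acid free BSA, Tris pH 8 buffer, 37 °C. Fluorescence ex 485/em 538 every 2 min; percent activity vs vehicle at 1 h after no-ATX background subtraction; mean of three wells.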

Autotaxin [3] = target: T1, Autotaxin; assay: Inhibition of human recombinant C-terminal FLAG-tagged autotaxin expressed in baculovirus-infected Sf9 cells assessed as FS-3 hydrolysis at 0.03 uM; values are per cent of control
Autotaxin [4] = target: T1, Autotaxin; assay: Competitive inhibition of human recombinant C-terminal FLAG-tagged autotaxin expressed in baculovirus-infected Sf9 cells assessed as FS-3 hydrolysis by Michaelis-Menten method
Autotaxin [5] = target: T1, Autotaxin; assay: Inhibition of human recombinant C-terminal FLAG-tagged autotaxin expressed in baculovirus-infected Sf9 cells assessed as FS-3 hydrolysis at 3 uM; values are per cent of control
Autotaxin [6] = target: T1, Autotaxin; assay: Inhibition of human recombinant C-terminal FLAG-tagged autotaxin expressed in baculovirus-infected Sf9 cells assessed as FS-3 hydrolysis at 0.1 uM; values are per cent of control
Autotaxin [7] = target: T1, Autotaxin; assay: Inhibition of human recombinant C-terminal FLAG-tagged autotaxin expressed in baculovirus-infected Sf9 cells assessed as FS-3 hydrolysis at 1 uM; values are per cent of control
[8] = target: T2, Glycerophosphocholine cholinephosphodiesterase ENPP6 (Homo sapiens) (UniProt Q6UWR7); assay: Inhibition of human recombinant C-terminal FLAG-tagged NPP6 expressed in baculovirus-infected Sf9 cells assessed as pNPPC hydrolysis at 10 uM relative to control
T2 sequence (whole entry): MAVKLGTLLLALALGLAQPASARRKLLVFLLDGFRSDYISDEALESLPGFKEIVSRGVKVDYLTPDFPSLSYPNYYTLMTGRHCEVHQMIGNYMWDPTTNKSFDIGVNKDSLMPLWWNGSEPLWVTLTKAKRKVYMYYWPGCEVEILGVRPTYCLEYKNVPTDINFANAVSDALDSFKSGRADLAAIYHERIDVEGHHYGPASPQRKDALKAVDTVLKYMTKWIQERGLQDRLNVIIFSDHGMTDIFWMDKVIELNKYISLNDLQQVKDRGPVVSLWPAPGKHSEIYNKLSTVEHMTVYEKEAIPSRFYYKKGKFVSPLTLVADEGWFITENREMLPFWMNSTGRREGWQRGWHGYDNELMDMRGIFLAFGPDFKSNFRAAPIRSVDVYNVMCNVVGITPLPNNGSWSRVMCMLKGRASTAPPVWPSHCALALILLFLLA
In short: (§2)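 Purified Sf9-expressed FLAG-tagged enzyme 8.3 nM with inhibitor 10 μM final. NPP6: pNPPC 10 μM in 100 mM Tris-HCl, 500 mM NaCl, 0.05% Triton X-100, pH 9. NPP7: pNPPC 500 μM in 50 mM Tris HCl, 150 mM NaCl, 10 mM sodium taurocholate, pH 8. 37 °C, A405 every 2 min; percent activity vs vehicle at 1 h after no-enzyme subtraction; three wells.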

Autotaxin [9] = target: T1, Autotaxin; assay: Inhibition of human recombinant C-terminal FLAG-tagged autotaxin expressed in baculovirus-infected Sf9 cells assessed as FS-3 hydrolysis at 30 uM; values are per cent of control
[10] = target: T3, Ectonucleotide pyrophosphatase/phosphodiesterase family member 7 (Homo sapiens) (UniProt Q6UWV6); assay: Inhibition of human recombinant C-terminal FLAG-tagged NPP7 expressed in baculovirus-infected Sf9 cells assessed as pNPPC hydrolysis at 10 uM relative to control; in short: as §2
T3 sequence (whole entry): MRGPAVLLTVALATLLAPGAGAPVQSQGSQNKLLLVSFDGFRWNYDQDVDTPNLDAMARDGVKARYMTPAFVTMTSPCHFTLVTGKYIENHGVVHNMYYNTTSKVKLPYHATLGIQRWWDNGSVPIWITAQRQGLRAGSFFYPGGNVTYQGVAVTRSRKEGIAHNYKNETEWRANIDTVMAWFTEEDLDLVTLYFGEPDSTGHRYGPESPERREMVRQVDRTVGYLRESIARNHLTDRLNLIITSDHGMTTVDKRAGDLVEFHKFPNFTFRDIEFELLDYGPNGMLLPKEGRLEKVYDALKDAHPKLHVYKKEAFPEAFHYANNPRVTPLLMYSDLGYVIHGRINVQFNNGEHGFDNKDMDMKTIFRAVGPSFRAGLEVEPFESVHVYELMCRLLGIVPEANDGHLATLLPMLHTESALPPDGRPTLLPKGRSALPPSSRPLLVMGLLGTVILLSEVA

Autotaxin [11] = target: T1, Autotaxin; assay: Inhibition of human recombinant C-terminal FLAG-tagged autotaxin expressed in baculovirus-infected Sf9 cells assessed as FS-3 hydrolysis at 10 uM; values are per cent of control
Autotaxin [12] = target: T1, Autotaxin; assay: Inhibition of human recombinant C-terminal FLAG-tagged autotaxin expressed in baculovirus-infected Sf9 cells assessed as FS-3 hydrolysis at 0.3 uM; values are per cent of control
Autotaxin [13] = target: T1, Autotaxin; assay: Inhibition of human recombinant C-terminal FLAG-tagged autotaxin expressed in baculovirus-infected Sf9 cells assessed as FS-3 hydrolysis at 0.01 uM; values are per cent of control
Autotaxin [14] = target: T1, Autotaxin; assay: Inhibition of human recombinant C-terminal FLAG-tagged autotaxin expressed in baculovirus-infected Sf9 cells assessed as FS-3 hydrolysis at 0.003 uM; values are per cent of control
Autotaxin [15] = target: T1, Autotaxin; assay: Inhibition of autotaxin at 10 uM; in short: as §1
Autotaxin [16] = target: T1, Autotaxin; assay: Inhibition of human recombinant C-terminal FLAG-tagged autotaxin expressed in baculovirus-infected Sf9 cells using lysophosphatidylcholine as substrate assessed as choline release by Amplex red reagent assay
In short: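 LPC 16:0 100 μM with purified human ATX 8.3 nM and inhibitor 10 μM final, 30 μM fatty acid free BSA, 50 mM Tris/5 mM CaCl2 pH 7.4, 37 °C. Choline detected by choline oxidase 0.1 U/mL, HRP 1 U/mL, Amplex Red 10 μM; fluorescence ex 560/em 590 every 2 min, percent of vehicle at 1 h after no-ATX subtraction; mean ± SD of three wells.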

Nc1ccc2cc(S(=O)(=O)O)c(/N=N/c3ccc(-c4ccc(/N=N/c5c(S(=O)(=O)O)cc6cc(S(=O)(=O)O)c(/N=N/c7cccc([N+](=O)[O-])c7)c(N)c6c5O)cc4)cc3)c(O)c2c1
inhibition (Autotaxin [1]): 65% | IC50 (Autotaxin [2]): 28.1 µM

CC(=O)Nc1ccc(/C=C/c2ccc(NC(=O)Nc3ccc(/C=C/c4ccc(NC(C)=O)cc4S(=O)(=O)O)c(S(=O)(=O)O)c3)cc2S(=O)(=O)O)c(S(=O)(=O)O)c1
inhibition (Autotaxin [1]): 49% | IC50 (Autotaxin [2]): 23 µM

COc1cc(-c2ccc(/N=N/c3c(S(=O)(=O)O)cc4cc(S(=O)(=O)O)cc(N)c4c3O)c(OC)c2)ccc1/N=N/c1c(S(=O)(=O)O)cc2cc(S(=O)(=O)O)cc(N)c2c1O
residual activity (Autotaxin [3]): 86.2% | Ki (Autotaxin [4]): 0.271 µM | residual activity (Autotaxin [5]): 14.1% | residual activity (Autotaxin [6]): 72% | inhibition (Autotaxin [1]): 93% | IC50 (Autotaxin [2]): 0.372 µM | residual activity (Autotaxin [7]): 26% | inhibition [8]: -3% | residual activity (Autotaxin [9]): 2.68% | inhibition [10]: -1% | residual activity (Autotaxin [11]): 6% | residual activity (Autotaxin [12]): 52.9% | residual activity (Autotaxin [13]): 93.9% | residual activity (Autotaxin [14]): 97.5%

O=S(=O)([O-])c1cccc2c1c(Nc1ccccc1)cc1c2nc2cc(S(=O)(=O)O)c(Nc3ccccc3)cc2[n+]1-c1ccccc1
inhibition (Autotaxin [1]): 51% | IC50 (Autotaxin [2]): 9.3 µM

O=[As](O)(O)c1ccc(Cc2ccc([As](=O)(O)O)cc2)cc1
inhibition (Autotaxin [15]): 98%

Nc1ccc(C(=O)Nc2ccc(C(=O)Nc3ccc4c(O)cc(S(=O)(=O)O)cc4c3)cc2)cc1
inhibition (Autotaxin [1]): 40% | inhibition (Autotaxin [16]): Active

COc1ccccc1/N=N/c1c(S(=O)(=O)O)cc2cc(NC(=O)Nc3ccc4c(O)c(/N=N/c5c(N)ccc6cc(S(=O)(=O)O)ccc56)c(S(=O)(=O)O)cc4c3)ccc2c1O
inhibition (Autotaxin [1]): 84% | IC50 (Autotaxin [2]): 11.6 µM

COc1cc(/N=N/c2c(S(=O)(=O)O)cc3cc(NC(=O)Nc4ccc5c(O)c(/N=N/c6ccc7cc(S(=O)(=O)O)ccc7c6)c(S(=O)(=O)O)cc5c4)ccc3c2O)c(C)cc1N
inhibition (Autotaxin [1]): 70% | IC50 (Autotaxin [2]): 13.8 µM

CCn1cc(C(=O)O)c(=O)c2cnc(N3CCN(C(=S)Nc4cc(Cl)cc(Cl)c4)CC3)nc21
inhibition (Autotaxin [15]): 100%

Cc1cc(-c2ccc(/N=N/c3ccc4c(S(=O)(=O)O)cc(S(=O)(=O)O)c(N)c4c3O)c(C)c2)ccc1/N=N/c1ccc2c(S(=O)(=O)O)cc(S(=O)(=O)O)c(N)c2c1O [EVANS BLUE]
residual activity (Autotaxin [3]): 89.6% | Ki (Autotaxin [4]): 0.824 µM | residual activity (Autotaxin [5]): 35.8% | residual activity (Autotaxin [6]): 82.3% | inhibition (Autotaxin [1]): 64% | IC50 (Autotaxin [2]): 0.922 µM | residual activity (Autotaxin [7]): 47.9% | inhibition [8]: -2% | residual activity (Autotaxin [9]): 13.3% | inhibition [10]: -2% | residual activity (Autotaxin [11]): 26.2% | residual activity (Autotaxin [12]): 60.9% | residual activity (Autotaxin [13]): 96% | residual activity (Autotaxin [14]): 95.8%
